Values after ≈ are worked out from the molar mass of the structure shown.
What was measured:
[1] = Kinetic solubility of the compound in PBS buffer at pH 7.4 after 18 hrs by UV spectrophotometric analysis; type: physicochemical; settings: for solubility kinetic at 18 h: PBS buffer, pH 7.4, read-out: Kinetic_solubility; for Kinetic_solubility: buffer, pH 7.4, 18 h, BLD = below limit of detection
How it was run: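 Compound from a 10 mM stock was added to PBS pH 7.4 and left 18 h at room temperature. The suspension was filtered, and the filtrate was mixed 1:1 with 1-propanol. Solubility was derived from UV spectrum AUC (250–500 nm) relative to a 1-propanol/PBS reference. Run in triplicate.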

[2] = tested on: Trypanosoma brucei brucei; experiment: Antitrypanosomal activity against Trypanosoma brucei brucei 221 after 48 hrs by Cell Titre Glo assay; type: functional, organism-based; settings: Trypanosoma brucei, 221, 48 h
How it was run: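 Bloodstream-form parasites grown in HMI-9 with 10% heat-inactivated FBS, 10% Serum Plus and penicillin/streptomycin at 37 °C, 5% CO₂, to 1 × 10⁶ cells/mL. Diluted to 1 × 10⁴ cells/mL, then dosed with a DMSO dilution series by pin transfer. Incubated 48 h at 37 °C, 5% CO₂. Viability read by CellTiter-Glo luminescence. EC₅₀ from a variable-slope sigmoidal fit. Mean of six replicates, errors as 95% CI.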

[3] = tested on: HepG2; experiment: Cytotoxicity against human HepG2 cells after 72 hrs by Cell Titre Glo assay; type: cell-based; settings: HepG2, 72 h
How it was run: (§1)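 Human cells grown to 80% confluence were plated in 384-well format and received compound dilutions by pin tool. After 72 h at 37 °C in 5% CO2, viability was measured by CellTiter-Glo luminescence.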

[4] = tested on: BJ; experiment: Cytotoxicity against human BJ cells after 72 hrs by Cell Titre Glo assay; type: cell-based; how it was run: as §1
[5] = tested on: Raji; experiment: Cytotoxicity against human Raji cells after 72 hrs by Cell Titre Glo assay; type: cell-based; how it was run: as §1
[6] = Permeability of the compound at pH 7.4 by PAMPA; type: ADME; settings: for Papp: PAMPA, read-out: permeability; for permeability: pampa, BLD = below limit of detection
How it was run: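 Compound (10 mM DMSO stock) was diluted in system solution buffer pH 7.4 and placed in the donor chamber of a PAMPA sandwich whose membrane was coated with GIT lipid. Acceptor buffer filled the acceptor chamber, and the assembly was stirred for 30 min. Donor and acceptor UV spectra (250–500 nm) were compared with a reference to give the permeability coefficient. Run in triplicate.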

[7] = tested on: HEK293; experiment: Cytotoxicity against HEK293 cells after 72 hrs by Cell Titre Glo assay; type: cell-based; settings: Homo sapiens, HEK293, 72 h; how it was run: as §1

SMILES | solubility kinetic at 18 h [1] | EC50 [2] | Papp [6] | Kinetic_solubility [1] | permeability [6] | EC50 [3] | EC50 [4] | EC50 [5] | EC50 [7]
Cc1c(NC(=O)c2cc([N+](=O)[O-])ccc2Cl)cccc1-c1nc2ccccc2s1 | – | 0.68 µM | – | BLD | BLD | > 25 µM | > 25 µM | > 25 µM | > 25 µM
COc1ccc(NC(=O)c2cc([N+](=O)[O-])ccc2Cl)cc1-c1nc2ccccc2s1 | 0.26 µM (≈ 0.114 µg/mL) | 3.6 µM | – | – | BLD | > 25 µM | > 25 µM | > 25 µM | > 25 µM
O=C(Nc1cc(-c2nc3ccccc3s2)ccc1Cl)c1cc([N+](=O)[O-])ccc1Cl | 0.1 µM (≈ 0.0444 µg/mL) | 0.24 µM | – | – | BLD | > 25 µM | > 25 µM | > 25 µM | > 25 µM
O=C(Nc1ccc(Cl)c(-c2nc3ccccc3s2)c1)c1cc([N+](=O)[O-])ccc1Cl | 0.41 µM (≈ 0.182 µg/mL) | 0.32 µM | 3 ×10⁻⁶ cm/s | – | – | > 25 µM | > 25 µM | > 25 µM | > 25 µM
COc1cc(Cl)c(C(=O)Nc2cccc(-c3nc4ccccc4s3)c2)cc1[N+](=O)[O-] | 0.01 µM (≈ 0.0044 µg/mL) | 0.33 µM | 12 ×10⁻⁶ cm/s | – | – | > 25 µM | > 25 µM | > 25 µM | > 25 µM
Cc1ccc(-c2nc3ccccc3s2)cc1NC(=O)c1cc([N+](=O)[O-])c(N(C)C)cc1Cl | 0.03 µM (≈ 0.014 µg/mL) | 0.47 µM | < 1 ×10⁻⁶ cm/s | – | – | > 25 µM | > 25 µM | > 25 µM | > 25 µM
CCOC(=O)Cc1cc(Cl)c(C(=O)Nc2cc(-c3nc4ccccc4s3)ccc2C)cc1[N+](=O)[O-] | 0.19 µM (≈ 0.0969 µg/mL) | 0.52 µM | 10 ×10⁻⁶ cm/s | – | – | > 25 µM | > 25 µM | > 25 µM | > 25 µM
COC(=O)C1CCN(c2cc(Cl)c(C(=O)Nc3cc(-c4nc5ccccc5s4)ccc3OC)cc2[N+](=O)[O-])CC1 | 0.17 µM (≈ 0.0988 µg/mL) | 0.72 µM | < 1 ×10⁻⁶ cm/s | – | – | > 25 µM | > 25 µM | > 25 µM | > 25 µM
O=C(O)COc1cc(Cl)c(C(=O)Nc2cccc(-c3nc4ccccc4s3)c2)cc1[N+](=O)[O-] | 6.7 µM (≈ 3.24 µg/mL) | 0.8 µM | < 1 ×10⁻⁶ cm/s | – | – | > 25 µM | > 25 µM | > 25 µM | > 25 µM
O=C(Nc1nc(-c2ccc(Cl)cc2)cs1)c1cc([N+](=O)[O-])ccc1Cl | – | 4.6 µM | 3 ×10⁻⁶ cm/s | BLD | – | > 27 µM | 18 µM | 12 µM | 15 µM
O=C(Nc1nc2ccc(F)cc2s1)c1cc([N+](=O)[O-])ccc1Cl | 0.57 µM (≈ 0.2 µg/mL) | 5.6 µM | 10 ×10⁻⁶ cm/s | – | – | > 27 µM | > 27 µM | > 27 µM | > 27 µM
O=C(Nc1ccccc1-c1nc2ccccc2s1)c1cc([N+](=O)[O-])ccc1Cl | – | > 33 µM | – | – | – | > 27 µM | > 27 µM | > 27 µM | > 27 µM
O=C(CNc1ccc(-c2nc3ccccc3s2)cc1)c1cc([N+](=O)[O-])ccc1Cl | – | > 16 µM | – | – | – | > 27 µM | > 27 µM | > 27 µM | > 27 µM
O=C(Nc1cccc(-c2nc3ccccc3[nH]2)c1)c1cc([N+](=O)[O-])ccc1Cl | 1.4 µM (≈ 0.55 µg/mL) | 26 µM | 352 ×10⁻⁶ cm/s | – | – | > 27 µM | > 27 µM | 20.7 µM | > 27 µM
Cc1cc(NC(=O)c2cc([N+](=O)[O-])ccc2Cl)cc(-c2nc3ccccc3o2)c1O | 0.09 µM (≈ 0.0381 µg/mL) | 0.22 µM | 105 ×10⁻⁶ cm/s | – | – | > 25 µM | > 25 µM | > 25 µM | > 25 µM
O=C(Nc1cc(-c2nc3ccccc3o2)ccc1F)c1cc([N+](=O)[O-])ccc1Cl | – | 0.3 µM | 214 ×10⁻⁶ cm/s | BLD | – | > 25 µM | > 25 µM | > 25 µM | > 25 µM
O=C(Nc1ccc(Cl)cc1)c1cc([N+](=O)[O-])ccc1Cl | – | – | – | – | – | > 27 µM | > 27 µM | > 27 µM | > 27 µM

Second part, led by results:

solubility kinetic at 18 h [1] | EC50 [2] | Papp [6] | Kinetic_solubility [1] | permeability [6] | SMILES | EC50 [3] | EC50 [4] | EC50 [5] | EC50 [7]
0.27 µM (≈ 0.111 µg/mL) | 0.17 µM | 366 ×10⁻⁶ cm/s | – | – | O=C(Nc1ccc(F)c(-c2nc3ccccc3o2)c1)c1cc([N+](=O)[O-])ccc1Cl | > 25 µM | > 25 µM | > 25 µM | > 25 µM
0.43 µM (≈ 0.189 µg/mL) | > 10 µM | 48 ×10⁻⁶ cm/s | – | – | Cc1cc(NC(=O)c2cc([N+](=O)[O-])ccc2Cl)cc(-c2nc3ccccc3s2)c1O | > 25 µM | > 25 µM | > 25 µM | > 25 µM
0.023 µM (≈ 0.00979 µg/mL) | > 33 µM | – | – | BLD | O=C(Nc1ccc(O)c(-c2nc3ccccc3s2)c1)c1cc([N+](=O)[O-])ccc1Cl | > 25 µM | > 25 µM | > 25 µM | > 25 µM
– | 0.31 µM | 24 ×10⁻⁶ cm/s | BLD | – | COC(=O)C1CCN(c2cc(Cl)c(C(=O)Nc3cc(-c4nc5ccccc5s4)ccc3C)cc2[N+](=O)[O-])CC1 | > 25 µM | > 25 µM | > 25 µM | > 25 µM
0.59 µM (≈ 0.325 µg/mL) | 0.5 µM | 17 ×10⁻⁶ cm/s | – | – | Cc1ccc(-c2nc3ccccc3s2)cc1NC(=O)c1cc([N+](=O)[O-])c(N2CCC(C(=O)O)CC2)cc1Cl | > 25 µM | > 25 µM | > 25 µM | > 25 µM
0.21 µM (≈ 0.119 µg/mL) | 0.64 µM | 5 ×10⁻⁶ cm/s | – | – | COc1ccc(-c2nc3ccccc3s2)cc1NC(=O)c1cc([N+](=O)[O-])c(N2CCC(C(=O)O)CC2)cc1Cl | > 25 µM | > 25 µM | > 25 µM | > 25 µM
– | 0.73 µM | < 1 ×10⁻⁶ cm/s | BLD | – | Cc1ccc(-c2nc3ccccc3s2)cc1NC(=O)c1cc([N+](=O)[O-])c(N2CCCCC2)cc1Cl | > 25 µM | > 25 µM | > 25 µM | > 25 µM
2.2 µM (≈ 0.937 µg/mL) | > 33 µM | 307 ×10⁻⁶ cm/s | – | – | O=C(Nc1cccc(-c2nc3ccccc3s2)c1)c1cc([N+](=O)[O-])c(O)cc1Cl | > 25 µM | > 25 µM | > 25 µM | > 25 µM
0.78 µM (≈ 0.295 µg/mL) | 3.5 µM | 3 ×10⁻⁶ cm/s | – | – | O=C(Nc1nc(-c2cccc(F)c2)cs1)c1cc([N+](=O)[O-])ccc1Cl | 18 µM | 24 µM | 11 µM | 8.7 µM
1.2 µM (≈ 0.442 µg/mL) | 8.1 µM | 138 ×10⁻⁶ cm/s | – | – | O=C(Nc1nc2ccc(Cl)cc2s1)c1cc([N+](=O)[O-])ccc1Cl | > 27 µM | > 27 µM | > 27 µM | > 27 µM
0.72 µM (≈ 0.265 µg/mL) | 12 µM | 242 ×10⁻⁶ cm/s | – | – | O=C(Nc1nc2c(Cl)cccc2s1)c1cc([N+](=O)[O-])ccc1Cl | > 27 µM | > 27 µM | 15 µM | > 27 µM
– | 1.1 µM | – | BLD | BLD | O=C(Nc1ccc(-c2nc3ccccc3s2)cc1)c1cc([N+](=O)[O-])ccc1Cl | > 27 µM | > 27 µM | > 27 µM | > 27 µM
0.12 µM (≈ 0.0423 µg/mL) | 1.9 µM | 26 ×10⁻⁶ cm/s | – | – | O=C(Nc1ccc(-c2ccccc2)cc1)c1cc([N+](=O)[O-])ccc1Cl | > 27 µM | > 27 µM | > 27 µM | > 27 µM
0.41 µM (≈ 0.145 µg/mL) | 1.2 µM | – | – | BLD | O=C(Nc1cccc(-c2ccccc2)c1)c1cc([N+](=O)[O-])ccc1Cl | > 27 µM | > 27 µM | > 27 µM | 22 µM
0.31 µM (≈ 0.126 µg/mL) | 0.02 µM | – | – | BLD | Cc1ccc(-c2nc3ccccc3o2)cc1NC(=O)c1cc([N+](=O)[O-])ccc1Cl | > 14 µM | > 14 µM | > 14 µM | > 14 µM
0.09 µM (≈ 0.0381 µg/mL) | 0.12 µM | 274 ×10⁻⁶ cm/s | – | – | COc1ccc(-c2nc3ccccc3o2)cc1NC(=O)c1cc([N+](=O)[O-])ccc1Cl | > 25 µM | > 25 µM | > 25 µM | > 25 µM
